Assay outcomes: PubChem, Sanford-Burnham Center for Chemical Genomics
FLuc inhib CS: inhibits firefly luciferase, flagging false hits in luciferase inhibition screens; hit rate 1.5% among 200,000; P08659; AID 1006; ATPLite firefly luciferase biochemical luminescence, 10 min; inhibition, % at 10 µM;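 active = inhibition above about 50% when tested at 10 µM, limit read from the data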
Target sequence (P08659 whole entry, looked up): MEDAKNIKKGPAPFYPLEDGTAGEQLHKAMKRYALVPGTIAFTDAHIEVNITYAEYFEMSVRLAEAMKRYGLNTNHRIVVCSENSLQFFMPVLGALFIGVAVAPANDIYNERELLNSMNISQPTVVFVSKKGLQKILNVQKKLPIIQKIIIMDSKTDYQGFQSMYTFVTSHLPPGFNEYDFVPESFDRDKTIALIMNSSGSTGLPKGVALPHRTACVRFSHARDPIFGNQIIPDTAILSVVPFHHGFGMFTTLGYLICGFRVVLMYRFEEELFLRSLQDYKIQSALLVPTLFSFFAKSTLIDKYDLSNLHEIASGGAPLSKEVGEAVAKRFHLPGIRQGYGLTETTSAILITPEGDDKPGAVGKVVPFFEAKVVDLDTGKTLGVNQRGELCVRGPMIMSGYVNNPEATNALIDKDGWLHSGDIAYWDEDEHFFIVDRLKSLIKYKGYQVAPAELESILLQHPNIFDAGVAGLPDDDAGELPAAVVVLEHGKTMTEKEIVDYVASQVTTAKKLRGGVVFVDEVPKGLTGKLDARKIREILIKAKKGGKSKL
G6PDH counter: inhibits Leuconostoc G6PDH, flagging false hits in G6PDH-based assays. Purified L. mesenteroides G6PDH, diaphorase/resazurin coupled fluorescence, 45 min. inhibition, % at 5 µM. hit rate 0.12% among 200,000. AID 1020; in the data active = inhibition above about 50%
Diaphorase act: activates diaphorase or chemically reduces, flagging diaphorase assay artifacts; Diaphorase/resazurin coupled assay, resorufin fluorescence, 16 min; stronger effect = higher value; 1 = vehicle wells, 0 = NADH-free wells; activation factor at 20 µM; hit rate 0.005% among 190,000; AID 1229;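 active = diaphorase activity raised at least twofold by the compound at 20 µM; inactive = activation factor below 2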
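Material: purified diaphorase enzyme from Clostridium kluyveri; Also added: 0.114 mM NADH and 0.1 mM resazurin, final amounts; Doses: single compound dose of 20 µM, 1% DMSO final; Times: 16 min enzyme reaction, ambient temperature; Detection: resorufin fluorescence, excitation 544 nm, emission 590 nm; Measure: increased resorufin signal from activators or reducing compounds.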
FLuc act counter: firefly luciferase counter-screen for stimulation assays; ATPlite luciferase biochemical, luminescence, 10 min; 0 = ATP-free wells, 1 = DMSO control; 200,000 tested, under 10 active; activation factor at 10 µM;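 active = luciferase activation factor, scaled between plate controls, of at least 2 with compound at 10 µM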
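System: Luciferase/luciferin detection reagent, cell-free biochemical luciferase assay | Medium: PBS buffer for ATP | Dosing: Test compounds dosed from 2 mM stocks in 100% DMSO | Timing: 10 min at ambient temperature | Signal: Luminescence measurement of luciferase light output | Evaluation: Luciferase activation, seen as luminescence increase over controls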
Diaph inh CS: inhibits diaphorase or chemically oxidizes, flagging diaphorase assay artifacts; diaphorase resazurin-to-resorufin fluorescence, NADH, 16 min; bacterial (C. kluyveri) enzyme, not human; inhibition, % at 20 µM; hit rate 0.69% among 190,000; AID 1217;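 active = primary screen inhibition at 20 µM above a set limit, cut at about 50% in these data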;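 note: plate controls were DMSO with full reaction for no effect and wells lacking NADH for full effect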
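Test system: bacterial diaphorase enzyme (C. kluyveri); Quantity: 0.14 U/mL diaphorase, enzyme working solution; Times: reaction incubation of 16 min at room temperature; Measured by: fluorescence of resorufin formed from resazurin, Ex 544/Em 590 nm; Benchmarks: positive control minus NADH, DMSO neutral control.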
The depositor's hits bear a star; nt = no result given. This is a sample that favours compounds with a hit; in the whole collection about 2.3% have one here.

SMILES	FLuc inhib CS	G6PDH counter	Diaphorase act	FLuc act counter	Diaph inh CS
O=C(N=Nc1c(O)n(Cc2ccccc2)c2ccccc12)c1cc2ccccc2cc1O	46	-1	1.1	0.5	-8
COc1ccccc1C(=O)Nc1nnc(-c2ccco2)s1	51*	12	1	0.5	0
Cc1nc2c(ccc3nc(NC(=O)c4ccc5c(c4)OCCO5)sc32)s1	86*	-1	1.1	0.1	-11
CCCOc1ccc(-c2nnc(-c3cccs3)o2)cc1	40	-1	1	0.6	-1
O=C(COc1ccc(Cl)cc1Cl)Nc1cccnc1	58*	6	0.9	0.4	7
O=C(COC(=O)c1cc[n+]([O-])cc1)Nc1ccc([N+](=O)[O-])cc1	-7	5	0.9	1.1	14
Cc1ccc(C(=O)N/N=C/c2ccc3c(c2)OCO3)o1	69*	6	1	0.3	4
Clc1ccc(-c2nnc(SCc3nc4ccccc4[nH]3)o2)c(Cl)c1	-5	8	0.8	1	18
CCN(CCCNC(=O)CN(C)S(=O)(=O)c1cccc2nsnc12)c1ccccc1	0	4	0.8	1	18
N#Cc1c(-c2cccs2)nc(SCC(=O)c2cccs2)[nH]c1=O	-8	-3	0.3	1.1	65*
O=C(c1cc(-c2ccc(F)cc2)on1)N1CCCC1	64*	2	1	0.4	-1
CNc1ccc(/C=C2\CSc3ccccc3C2=O)cc1[N+](=O)[O-]	55*	-1	0.9	0.4	10
O=C(CN(C(=O)c1ccccc1Cl)N1C(=O)CCCC1=O)c1ccc(Cl)cc1	-9	12	1	1.1	2
Cc1cccc(C(=O)Nc2ccc(O)cc2C(=O)O)c1	24	6	1	0.8	4
COc1ccc2oc(=N)c(C(=O)Nc3ccccc3)cc2c1	64*	8	0.8	0.4	16
COc1cccc(CNc2ncc(Br)cc2Br)c1O	8	8	0.9	0.9	10
O=C(Nc1nc2cc3c(cc2s1)OCCO3)c1ccncc1	76*	8	1	0.2	5
COc1ccc(-c2cc(=O)c3cc(C)ccc3[nH]2)cc1	82*	8	1	0.2	2
Cc1cc2nc(-c3ccc(SCC(=O)Nc4ccc(S(=O)(=O)NC5CC5)cc4)nc3)[nH]c2cc1C	86*	-17	0.8	0.1	19
COc1ccc2c(=O)c3c(=O)n(Cc4ccco4)c(-c4ccco4)nc3oc2c1	-2	3	0.5	1	52*
Cc1oc2c(c1C(=O)c1ccc(Cl)cc1)C(=O)C(=O)c1ccccc1-2	-10	60*	0.4	1.1	60*
O=C(c1cc(-c2cccc(O)c2)on1)N1CCCCC1	43	8	0.8	0.6	24
Cc1ccc(-c2cc3c(N=O)c4ccccc4c-3n[nH]2)cc1	94*	2	0.8	0.1	18
Cc1ccc(NC(=O)CN2C(=O)S/C(=C\c3ccc(-c4cccc(C(=O)O)c4C)o3)C2=O)cc1	0	4	0.7	1	28
Clc1ccc(OCc2nc(-c3ccccn3)no2)c(Br)c1	70*	-16	0.9	0.3	14
SMILES	FLuc inhib CS	G6PDH counter	Diaphorase act	FLuc act counter	Diaph inh CS
O=C(Nc1ccc2c(c1)OCO2)N1CCN(Cc2ccco2)CC1	92*	-2	0.9	0.1	9
O=C1NC(=O)C2(COC(c3ccccc3Cl)OC2)S1 (configuration not stated)	0	5	1	1	3
C/C(=N\NC(=O)Cc1csc(N2CCOCC2)n1)c1ccccc1	-2	1	1	1	0
O=C(NCc1ccco1)c1ccc(CNc2c(N3CCCCC3)c(=O)c2=O)cc1	-6	11	0.9	1.1	5
O=C(COc1cc(Cl)ccc1Cl)Nc1nnc(CC(=O)N2CCOCC2)s1	-3	-25	0.9	1	15
O=C1C(C=Nc2ccccc2O)=C(O)c2ccccc21	85*	14	1.1	0.2	-8
Cc1ccc(NC(=O)c2cc(F)c(F)cc2Cl)nc1	35	13	1	0.6	-5
Oc1ccccc1/C=N/Nc1nccnc1Cl	27	-4	0.8	0.7	23
Cn1c(=O)c2c(nc(SCC(=O)NCC3CCCO3)n2Cc2ccc(F)cc2)n(C)c1=O (configuration not stated)	-8	13	0.7	1.1	26
O=C(Nc1ccc(-c2cn3ccccc3n2)cc1)c1cccs1	73*	-3	1.3	0.3	-26
NS(=O)(=O)c1cccc(NC(=O)c2cc3ccccc3o2)c1	84*	4	1	0.2	5
COc1ccccc1NC1=C(N2CCCCC2)C(=O)c2ccccc2C1=O	0	33	0.7	1	30
Cc1ccc([N+](=O)[O-])c2cccnc12	-10	4	0.9	1.1	6
CN(C)c1ccc(/C=N/NC(=O)COc2ccccc2)cc1	31	-6	0.9	0.7	8
C=CCn1c2ccccc2c2nnc(SCCCn3c(=O)[nH]c4ccccc43)nc21	-1	-26	0.4	1	57*
Cc1ccc(-c2cn3c(=O)cc(C)[nH]c3n2)cc1	88*	-4	0.9	0.1	10
Fc1ccc(/C=N/c2c(-c3ccc(F)cc3)nc3n2CCS3)cc1	-4	4	0.9	1	7
Cc1ccc(C(=O)Cn2c(-c3ccccc3)noc2=O)cc1	-10	10	0.8	1.1	18
CCOC(=O)c1cc2c(=O)n3ccccc3nc2n(C(C)C)c1=NC(=O)c1ccncc1	-8	-9	0.3	1.1	65*
Cc1ccc(C(=O)O)cc1-c1ccc(/C=C2/NC(=O)N(c3ccccc3)C2=O)o1	0	9	0.6	1	40
Cc1cc(C)c(Nc2cc(S(=O)(=O)O)c(N)c3c2C(=O)c2ccccc2C3=O)c(C)c1	24	-18	0.2	0.8	80*
O=C(O)C1C2C=CC(C2)C1C(=O)NCc1cccnc1 (configuration not stated)	-8	-2	0.9	1.1	8
CCCc1nc2c(c(=O)c3ccccc3n2C)c(=O)n1-c1ccc(F)cc1	-6	1	0.2	1.1	78*
Nc1ccc2nc(-c3cc(Cl)c(N)c(Cl)c3)[nH]c2c1	46	4	1.2	0.5	-25
CC(=O)Nc1ccc(S(=O)(=O)Nc2cccc(NC(=O)c3ccco3)c2)cc1	-2	0	0.9	1	5
O=C(Nc1ccc(N2CCCCC2)cc1)c1ccc2ccccc2n1	54*	3	0.9	0.5	6
COc1ccc(N=C(C)C2=C(O)c3ccccc3C2=O)cc1	81*	-1	0.8	0.2	15
COc1ccc(Cn2c(SC)nc3ccccc32)cc1[N+](=O)[O-]	1	-9	0.9	1	15
COc1cccc(C(=O)NC2=NCCS2)c1	52*	5	0.9	0.5	7
COc1ccc(C(=O)NCC(=O)NCC2COc3ccccc3O2)cc1 (configuration not stated)	4	0	1.1	1	-7
